# Data published in ChEMBL document CHEMBL1629526, “4-[1-(Substituted aryl/alkyl carbonyl)-benzoimidazol-2-yl]-benzenesulfonic acids: synthesis, antimicrobial activity, QSAR studies, and antiviral evaluation” (Eur J Med Chem, 2010).
# Assays:
# [1] = system: Felid alphaherpesvirus 1; test: Antiviral activity against Feline herpesvirus 1 infected in cat CRFK cells assessed as inhibition of virus induced cytopathicity after 2 to 4 days by MTS assay; type: functional, organism-based; details: Felid alphaherpesvirus 1, CRFK
# [2] = system: Bacillus subtilis; test: Antimicrobial activity against Bacillus subtilis after 24 hrs by tube dilution method; type: functional
# Summary of the method: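 Serial dilutions in double-strength nutrient broth (I.P.) with ciprofloxacin as reference, tube dilution, incubated 37 °C for 24 h. MIC is the lowest concentration that inhibited growth.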
# [3] = system: Vesicular stomatitis virus; test: Antiviral activity against Vesicular stomatitis virus infected in human HeLa cells assessed as inhibition of virus induced cytopathicity by visual scoring of CPE; type: functional, organism-based
# [4] = system: Human alphaherpesvirus 2; test: Antiviral activity against Herpes simplex virus 2 G infected in HEL cells assessed as inhibition of virus induced cytopathicity after 2 to 4 days by MTS assay; type: functional, organism-based; details: Human alphaherpesvirus 2, strain G
# [5] = system: Coxsackievirus B4; test: Antiviral activity against coxsackievirus B4 infected in human HeLa cells assessed as inhibition of virus induced cytopathicity after 2 to 4 days by MTS assay; type: functional, organism-based; details: Enterovirus B
# [6] = system: MDCK; test: Cytotoxicity against MDCK cells assessed as cell viability by MTS assay; type: cell-based, Canis lupus familiaris; details: dog, mdck
# Summary of the method: (§1)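 Uninfected cultures were run in parallel with the antiviral assays. Viability was read by colorimetric formazan MTS assay.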
# [7] = Cytotoxicity against cat CRFK cells assessed as cell viability by MTS assay; type: cell-based, Felis catus; details: crfk; summary of the method: as §1
# [8] = system: Respiratory syncytial virus; test: Antiviral activity against Respiratory syncytial virus infected in human HeLa cells assessed as inhibition of virus induced cytopathicity after 2 to 4 days by MTS assay; type: functional, organism-based
# [9] = system: Influenza A virus; test: Antiviral activity against Influenza A H1N1 virus subtype infected in MDCK cells assessed as inhibition of virus induced cytopathicity by visual scoring of CPE; type: functional, organism-based
# [10] = system: Mammalian orthoreovirus 1; test: Antiviral activity against Reovirus 1 virus infected in african green monkey Vero cells assessed as inhibition of virus induced cytopathicity after 2 to 4 days by MTS assay; type: functional, organism-based; details: Mammalian orthoreovirus 1, Vero
# [11] = system: Escherichia coli; test: Antimicrobial activity against Escherichia coli after 24 hrs by tube dilution method; type: functional
# [12] = system: Coxsackievirus B4; test: Antiviral activity against coxsackievirus B4 infected in human HeLa cells assessed as inhibition of virus induced cytopathicity by visual scoring of CPE; type: functional, organism-based; details: Enterovirus B
# [13] = system: Staphylococcus aureus; test: Antimicrobial activity against Staphylococcus aureus after 24 hrs by tube dilution method; type: functional
# [14] = system: Human alphaherpesvirus 1; test: Antiviral activity against thymidine kinase deficient acyclovir-resistant Herpes simplex virus 1 KOS infected in HEL cells assessed as inhibition of virus induced cytopathicity after 2 to 4 days by MTS assay; type: functional, organism-based; details: Human alphaherpesvirus 1, KOS
# [15] = system: Respiratory syncytial virus; test: Antiviral activity against Respiratory syncytial virus infected in human HeLa cells assessed as inhibition of virus induced cytopathicity by visual scoring of CPE; type: functional, organism-based
# [16] = system: Influenza A virus; test: Antiviral activity against Influenza A H3N2 virus subtype infected in MDCK cells assessed as inhibition of virus induced cytopathicity after 2 to 4 days by MTS assay; type: functional, organism-based
# [17] = system: Human respirovirus 3; test: Antiviral activity against parainfluenza-3 virus infected in african green monkey Vero cells assessed as inhibition of virus induced cytopathicity after 2 to 4 days by MTS assay; type: functional, organism-based; details: Human respirovirus 3, Vero
# [18] = system: Aspergillus niger; test: Antimicrobial activity against Aspergillus niger after 7 days by tube dilution method; type: functional; details: 168 h
# [19] = system: Influenza B virus; test: Antiviral activity against Influenza B virus infected in MDCK cells assessed as inhibition of virus induced cytopathicity by visual scoring of CPE; type: functional, organism-based
# [20] = system: Vesicular stomatitis virus; test: Antiviral activity against Vesicular stomatitis virus infected in human HeLa cells assessed as inhibition of virus induced cytopathicity after 2 to 4 days by MTS assay; type: functional, organism-based
# [21] = Cytotoxicity against MDCK cells assessed as altered cell morphology; type: cell-based, Canis lupus familiaris; details: dog
# Summary of the method: (§2)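 Uninfected cell cultures run alongside the antiviral assays, exposed to serial compound dilutions and incubated at 37 °C for 2–4 days. Toxicity was scored microscopically and reported as the minimum cytotoxic concentration (MCC), the lowest concentration causing a detectable change in normal cell morphology.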
# [22] = system: Vesicular stomatitis virus; test: Antiviral activity against Vesicular stomatitis virus infected in HEL cells assessed as inhibition of virus induced cytopathicity after 2 to 4 days by MTS assay; type: functional, organism-based
# [23] = system: Punta Toro virus; test: Antiviral activity against Punta Toro virus infected in african green monkey Vero cells assessed as inhibition of virus induced cytopathicity after 2 to 4 days by MTS assay; type: functional, organism-based
# [24] = system: Human alphaherpesvirus 1; test: Antiviral activity against Herpes simplex virus 1 KOS infected in HEL cells assessed as inhibition of virus induced cytopathicity after 2 to 4 days by MTS assay; type: functional, organism-based; details: Human alphaherpesvirus 1, KOS
# [25] = system: HeLa; test: Cytotoxicity against human HeLa cells assessed as cell viability by MTS assay; type: cell-based; details: hela; summary of the method: as §1
# [26] = system: Influenza A virus; test: Antiviral activity against Influenza A H3N2 virus subtype infected in MDCK cells assessed as inhibition of virus induced cytopathicity by visual scoring of CPE; type: functional, organism-based
# [27] = system: Influenza B virus; test: Antiviral activity against Influenza B virus infected in MDCK cells assessed as inhibition of virus induced cytopathicity after 2 to 4 days by MTS assay; type: functional, organism-based
# [28] = system: Influenza A virus; test: Antiviral activity against Influenza A H1N1 virus subtype infected in MDCK cells assessed as inhibition of virus induced cytopathicity after 2 to 4 days by MTS assay; type: functional, organism-based
# [29] = system: Candida albicans; test: Antimicrobial activity against Candida albicans after 48 hrs by tube dilution method; type: functional
# [30] = system: Sindbis virus; test: Antiviral activity against Sindbis virus infected in african green monkey Vero cells assessed as inhibition of virus induced cytopathicity after 2 to 4 days by MTS assay; type: functional, organism-based
# [31] = Cytotoxicity against human HEL cells assessed as altered cell morphology; type: cell-based; summary of the method: as §2
# [32] = system: Feline coronavirus; test: Antiviral activity against Feline coronavirus infected in cat CRFK cells assessed as inhibition of virus induced cytopathicity after 2 to 4 days by MTS assay; type: functional, organism-based; details: Alphacoronavirus 1, CRFK
# [33] = Cytotoxicity against human HeLa cells assessed as altered cell morphology; type: cell-based; summary of the method: as §2
# [34] = system: Coxsackievirus B4; test: Antiviral activity against Coxsackie virus B4 infected in african green monkey Vero cells assessed as inhibition of virus induced cytopathicity after 2 to 4 days by MTS assay; type: functional, organism-based; details: Enterovirus B
# [35] = system: Vaccinia virus; test: Antiviral activity against Vaccinia virus infected in HEL cells assessed as inhibition of virus induced cytopathicity after 2 to 4 days by MTS assay; type: functional, organism-based; details: Orthopoxvirus vaccinia
# [36] = Cytotoxicity against african green monkey Vero cells assessed as altered cell morphology; type: cell-based; details: chlorocebus sabaeus; summary of the method: as §2
structure (smiles),measurement,setting,value
Nc1ccc(C(=O)n2c(-c3ccc(S(=O)(=O)O)cc3)nc3ccccc32)cc1,EC50,[1],> 100 µg/mL
same,MBC,[2],> 50 µg/mL
same,EC50,[3],> 100 µg/mL
same,EC50,[4],> 100 µg/mL
same,EC50,[5],> 100 µg/mL
same,CC50,[6],46.8 µg/mL
same,CC50,[7],> 100 µg/mL
same,EC50,[8],> 100 µg/mL
same,EC50,[9],> 4 µg/mL
same,EC50,[10],> 100 µg/mL
same,MBC,[11],25 µg/mL
same,EC50,[12],> 100 µg/mL
same,MBC,[13],12.5 µg/mL
same,EC50,[14],> 100 µg/mL
same,EC50,[15],> 100 µg/mL
same,EC50,[16],> 4 µg/mL
same,EC50,[17],> 100 µg/mL
same,MFC,[18],> 50 µg/mL
same,EC50,[19],> 4 µg/mL
same,EC50,[20],> 100 µg/mL
same,MCC,[21],20 µg/mL
same,EC50,[22],> 100 µg/mL
same,EC50,[23],> 100 µg/mL
same,EC50,[24],> 100 µg/mL
same,CC50,[25],> 100 µg/mL
same,EC50,[26],> 4 µg/mL
same,EC50,[27],> 4 µg/mL
same,EC50,[28],> 4 µg/mL
same,MFC,[29],> 50 µg/mL
same,EC50,[30],> 100 µg/mL
same,MCC,[31],> 100 µg/mL
same,EC50,[32],> 100 µg/mL
same,MCC,[33],> 100 µg/mL
same,EC50,[34],> 100 µg/mL
same,EC50,[35],> 100 µg/mL
same,MCC,[36],> 100 µg/mL
O=C(c1cccc(O)c1)n1c(-c2ccc(S(=O)(=O)O)cc2)nc2ccccc21,EC50,[1],> 100 µg/mL
same,MBC,[2],> 50 µg/mL
same,EC50,[3],> 100 µg/mL
same,EC50,[4],> 100 µg/mL
same,EC50,[5],> 100 µg/mL
same,CC50,[6],> 100 µg/mL
same,CC50,[7],> 100 µg/mL
same,EC50,[8],> 100 µg/mL
same,EC50,[9],> 20 µg/mL
same,EC50,[10],> 100 µg/mL
same,MBC,[11],3.12 µg/mL
same,EC50,[12],> 100 µg/mL
same,MBC,[13],12.5 µg/mL
same,EC50,[14],> 100 µg/mL
same,EC50,[15],> 100 µg/mL
same,EC50,[16],> 20 µg/mL
same,EC50,[17],> 100 µg/mL
same,MFC,[18],> 50 µg/mL
same,EC50,[19],> 20 µg/mL
same,EC50,[20],> 100 µg/mL
same,MCC,[21],100 µg/mL
same,EC50,[22],> 100 µg/mL
same,EC50,[23],> 100 µg/mL
same,EC50,[24],> 100 µg/mL
same,CC50,[25],> 100 µg/mL
same,EC50,[26],> 20 µg/mL
same,EC50,[27],> 20 µg/mL
same,EC50,[28],> 20 µg/mL
same,MFC,[29],50 µg/mL
same,EC50,[30],> 100 µg/mL
same,MCC,[31],> 100 µg/mL
same,EC50,[32],> 100 µg/mL
same,MCC,[33],> 100 µg/mL
same,EC50,[34],> 100 µg/mL
same,EC50,[35],> 100 µg/mL
same,MCC,[36],> 100 µg/mL
O=C(c1ccc(O)cc1O)n1c(-c2ccc(S(=O)(=O)O)cc2)nc2ccccc21,EC50,[1],> 100 µg/mL
same,MBC,[2],25 µg/mL
same,EC50,[3],> 100 µg/mL
same,EC50,[4],> 20 µg/mL
same,EC50,[5],> 100 µg/mL
same,CC50,[6],54 µg/mL
same,CC50,[7],> 100 µg/mL
same,EC50,[8],> 100 µg/mL
same,EC50,[9],> 4 µg/mL
same,EC50,[10],> 100 µg/mL
same,MBC,[11],1.56 µg/mL
same,EC50,[12],> 100 µg/mL
same,MBC,[13],12.5 µg/mL
same,EC50,[14],> 20 µg/mL
same,EC50,[15],> 100 µg/mL
same,EC50,[16],> 4 µg/mL
same,EC50,[17],> 100 µg/mL
same,MFC,[18],> 50 µg/mL
same,EC50,[19],> 4 µg/mL
same,EC50,[20],> 100 µg/mL
same,MCC,[21],20 µg/mL
same,EC50,[22],> 20 µg/mL
same,EC50,[23],> 100 µg/mL
same,EC50,[24],> 20 µg/mL
same,CC50,[25],> 100 µg/mL
same,EC50,[26],> 4 µg/mL
same,EC50,[27],> 4 µg/mL
same,EC50,[28],> 4 µg/mL
same,MFC,[29],12.5 µg/mL
same,EC50,[30],> 100 µg/mL
same,MCC,[31],100 µg/mL
same,EC50,[32],> 100 µg/mL
same,MCC,[33],> 100 µg/mL
same,EC50,[34],> 100 µg/mL
same,EC50,[35],> 20 µg/mL
same,MCC,[36],> 100 µg/mL
O=C(c1ccccc1O)n1c(-c2ccc(S(=O)(=O)O)cc2)nc2ccccc21,EC50,[1],> 100 µg/mL
same,MBC,[2],25 µg/mL
same,EC50,[3],> 100 µg/mL
same,EC50,[4],> 100 µg/mL
same,EC50,[5],> 100 µg/mL
same,CC50,[6],> 100 µg/mL
same,CC50,[7],> 100 µg/mL
same,EC50,[8],> 100 µg/mL
same,EC50,[9],> 20 µg/mL
same,EC50,[10],> 100 µg/mL
same,MBC,[11],12.5 µg/mL
same,EC50,[12],> 100 µg/mL
same,MBC,[13],25 µg/mL
same,EC50,[14],> 100 µg/mL
same,EC50,[15],> 100 µg/mL
same,EC50,[16],> 20 µg/mL
same,EC50,[17],> 100 µg/mL
same,MFC,[18],> 50 µg/mL
same,EC50,[19],> 20 µg/mL
same,EC50,[20],> 100 µg/mL
same,MCC,[21],100 µg/mL
same,EC50,[22],> 100 µg/mL
same,EC50,[23],> 100 µg/mL
same,EC50,[24],> 100 µg/mL
same,CC50,[25],> 100 µg/mL
same,EC50,[26],> 20 µg/mL
same,EC50,[27],> 20 µg/mL
same,EC50,[28],> 20 µg/mL
same,MFC,[29],50 µg/mL
same,EC50,[30],> 100 µg/mL
same,MCC,[31],> 100 µg/mL
same,EC50,[32],> 100 µg/mL
same,MCC,[33],> 100 µg/mL
same,EC50,[34],> 100 µg/mL
same,EC50,[35],> 100 µg/mL
same,MCC,[36],> 100 µg/mL
